Structures are written as SMILES. Some results are limits rather than exact numbers.

The test system of test [1] is Rattus norvegicus. Description: Maximal change in mean arterial blood pressure (MABP) measured as pretreatment value at dose of 50 mg/kg in SHR. The test is classed as functional. The gist of the method:
(§1)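 Spontaneously hypertensive rats; test agent dissolved or dispersed in 0.5% methylcellulose and given by gastric gavage at 5 mL/kg after a 1-h equilibration. Doses ranged from 1 to 100 mg/kg, with 4–8 animals per dose. MABP and HR were monitored for 4 h. Pretreatment values and maximal % change were recorded, and maximal changes were compared with vehicle by Dunnett's t test.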

The subject of test [2] is Rattus norvegicus. Briefly: Maximal change in mean arterial blood pressure (MABP) measured as % change from pretreatment value at dose of 50 mg/kg in SHR. Type of test: functional. The gist of the method:
as §1

For test [3], the target named is Beta-1 adrenergic receptor (Cavia porcellus) (UniProt B0FL73). Briefly: Beta-1-adrenoceptor ISA (intrinsic sympathomimetic activity)using the guinea pig right atria was measured as % increase of positive chronotropic effect (basal spontaneous beating rate) at 1x10E-6 M. Type of test: functional.
Beta-1 adrenergic receptor (Cavia porcellus), sequence (B0FL73 1-467): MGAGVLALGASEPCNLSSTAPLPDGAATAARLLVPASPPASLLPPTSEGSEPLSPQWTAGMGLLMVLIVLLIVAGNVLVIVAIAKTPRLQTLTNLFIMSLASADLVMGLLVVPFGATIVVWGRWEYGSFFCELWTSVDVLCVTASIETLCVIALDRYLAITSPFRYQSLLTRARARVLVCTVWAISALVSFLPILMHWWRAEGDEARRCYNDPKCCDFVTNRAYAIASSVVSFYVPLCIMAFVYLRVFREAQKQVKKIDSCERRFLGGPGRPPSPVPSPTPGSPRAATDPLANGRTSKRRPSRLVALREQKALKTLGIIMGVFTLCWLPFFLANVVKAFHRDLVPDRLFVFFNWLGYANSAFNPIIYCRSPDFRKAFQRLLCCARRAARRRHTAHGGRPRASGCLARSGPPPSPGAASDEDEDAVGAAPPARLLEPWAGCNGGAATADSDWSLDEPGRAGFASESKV
The target of test [4] is T1, Adrenergic receptor alpha-2 (Rattus norvegicus, UniProt P22086+P19328+P22909).
T1 sequence (P22086 whole entry): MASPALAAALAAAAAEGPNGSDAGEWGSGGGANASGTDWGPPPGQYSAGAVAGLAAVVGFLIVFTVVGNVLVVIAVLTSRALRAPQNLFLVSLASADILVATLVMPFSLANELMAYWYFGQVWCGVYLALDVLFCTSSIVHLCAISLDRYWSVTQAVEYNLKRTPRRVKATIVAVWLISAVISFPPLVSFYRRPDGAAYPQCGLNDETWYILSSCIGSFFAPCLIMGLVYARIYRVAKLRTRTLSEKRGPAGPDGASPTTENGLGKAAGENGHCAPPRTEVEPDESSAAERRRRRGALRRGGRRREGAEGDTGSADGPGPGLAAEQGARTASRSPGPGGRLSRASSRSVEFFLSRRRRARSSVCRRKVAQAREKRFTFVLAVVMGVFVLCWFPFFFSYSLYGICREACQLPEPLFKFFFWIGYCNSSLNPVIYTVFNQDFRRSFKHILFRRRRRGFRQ
T1 sequence (P19328 whole entry): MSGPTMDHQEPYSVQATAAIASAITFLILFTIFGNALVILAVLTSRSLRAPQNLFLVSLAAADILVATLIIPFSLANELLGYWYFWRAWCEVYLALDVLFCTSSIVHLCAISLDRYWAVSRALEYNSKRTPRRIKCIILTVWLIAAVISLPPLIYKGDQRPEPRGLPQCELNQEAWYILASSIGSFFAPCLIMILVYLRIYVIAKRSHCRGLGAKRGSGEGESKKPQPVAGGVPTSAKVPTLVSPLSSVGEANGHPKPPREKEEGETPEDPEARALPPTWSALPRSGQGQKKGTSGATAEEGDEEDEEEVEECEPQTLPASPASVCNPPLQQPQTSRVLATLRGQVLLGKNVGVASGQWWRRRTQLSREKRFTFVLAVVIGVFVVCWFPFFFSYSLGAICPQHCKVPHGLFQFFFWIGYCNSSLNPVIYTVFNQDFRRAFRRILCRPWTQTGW
T1 sequence (P22909 whole entry): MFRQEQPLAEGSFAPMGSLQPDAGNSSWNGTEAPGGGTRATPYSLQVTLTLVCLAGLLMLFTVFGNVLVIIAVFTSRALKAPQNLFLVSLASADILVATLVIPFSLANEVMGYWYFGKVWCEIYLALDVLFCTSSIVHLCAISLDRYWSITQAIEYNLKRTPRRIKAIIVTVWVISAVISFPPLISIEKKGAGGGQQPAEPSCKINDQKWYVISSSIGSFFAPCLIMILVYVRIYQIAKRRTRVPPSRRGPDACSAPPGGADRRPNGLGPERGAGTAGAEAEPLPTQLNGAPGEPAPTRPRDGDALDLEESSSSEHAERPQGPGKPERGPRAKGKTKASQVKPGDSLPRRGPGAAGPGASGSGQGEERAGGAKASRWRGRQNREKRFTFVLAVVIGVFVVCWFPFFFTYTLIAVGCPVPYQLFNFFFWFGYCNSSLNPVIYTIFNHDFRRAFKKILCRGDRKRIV
Description: The compound was evaluated for the antagonistic activity against alpha-2 adrenergic receptor. The test is classed as functional.

The species named for test [5] is Cavia porcellus. Briefly: Beta-2-adrenoceptor ISA (intrinsic sympathomimetic activity)was measured as relaxant effect against a PGF2-alpha contracted guinea pig trachea at 1x10E-5 M. The test is classed as functional.
In test [6] the test system is Rattus norvegicus. Briefly: Maximal change in heart rate (HR) measured as % change from pretreatment value at dose of 50 mg/kg in SHR. Type of test: functional. Put shortly: as §1
In test [7] the target is Beta-2 adrenergic receptor (Cavia porcellus, UniProt Q8K4Z4). Briefly: The compound was evaluated for the antagonistic activity against beta-2 adrenergic receptor. Type of test: functional. The conditions noted are these: read-out: pA2 (converted). The gist of the method: (§2)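 Isolated tissue suited to each receptor test, held in 10-mL organ baths of Krebs-Henseleit solution at 37 °C and gassed with 95% O2/5% CO2. Antagonism was judged by how several concentrations of test agent altered a cumulative concentration-response curve to a receptor-specific agonist.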
Beta-2 adrenergic receptor, sequence (Q8K4Z4 whole entry): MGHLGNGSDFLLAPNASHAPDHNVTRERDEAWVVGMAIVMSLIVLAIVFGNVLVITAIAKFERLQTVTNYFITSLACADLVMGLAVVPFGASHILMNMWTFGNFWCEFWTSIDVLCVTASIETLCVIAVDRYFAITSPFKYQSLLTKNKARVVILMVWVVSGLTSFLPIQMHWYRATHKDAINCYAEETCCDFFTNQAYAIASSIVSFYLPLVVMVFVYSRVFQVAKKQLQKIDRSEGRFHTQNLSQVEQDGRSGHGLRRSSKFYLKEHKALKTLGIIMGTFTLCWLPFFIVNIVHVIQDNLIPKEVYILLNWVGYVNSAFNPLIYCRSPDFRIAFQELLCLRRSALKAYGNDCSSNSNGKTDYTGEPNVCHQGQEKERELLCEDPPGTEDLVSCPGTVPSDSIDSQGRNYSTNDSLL

For test [8], the target named is Beta-1 adrenergic receptor (Cavia porcellus, UniProt B0FL73). Briefly: The compound was evaluated for the antagonistic activity against beta-1 adrenergic receptor. The test is classed as functional. The conditions noted are these: read-out: pA2 (converted). The gist of the method: as §2
Beta-1 adrenergic receptor, sequence (B0FL73 whole entry): as the sequence (B0FL73 1-467) above
The target of test [9] is T2, Adrenergic receptor alpha-1 (Homo sapiens, UniProt P35348+P25100+P35368).
T2 sequence (P35348 whole entry): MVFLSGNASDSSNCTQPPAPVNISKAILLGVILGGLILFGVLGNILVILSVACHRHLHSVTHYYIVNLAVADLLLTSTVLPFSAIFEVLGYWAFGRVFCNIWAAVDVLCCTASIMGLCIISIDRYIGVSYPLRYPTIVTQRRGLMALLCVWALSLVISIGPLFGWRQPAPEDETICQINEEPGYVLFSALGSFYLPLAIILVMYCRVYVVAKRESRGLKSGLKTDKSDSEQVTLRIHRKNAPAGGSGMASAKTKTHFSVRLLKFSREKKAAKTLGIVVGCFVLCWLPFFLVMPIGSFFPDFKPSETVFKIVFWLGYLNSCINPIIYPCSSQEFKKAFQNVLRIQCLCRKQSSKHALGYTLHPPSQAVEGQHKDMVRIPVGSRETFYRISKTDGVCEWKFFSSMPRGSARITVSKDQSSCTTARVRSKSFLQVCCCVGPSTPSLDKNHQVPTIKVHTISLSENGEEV
T2 sequence (P25100 whole entry): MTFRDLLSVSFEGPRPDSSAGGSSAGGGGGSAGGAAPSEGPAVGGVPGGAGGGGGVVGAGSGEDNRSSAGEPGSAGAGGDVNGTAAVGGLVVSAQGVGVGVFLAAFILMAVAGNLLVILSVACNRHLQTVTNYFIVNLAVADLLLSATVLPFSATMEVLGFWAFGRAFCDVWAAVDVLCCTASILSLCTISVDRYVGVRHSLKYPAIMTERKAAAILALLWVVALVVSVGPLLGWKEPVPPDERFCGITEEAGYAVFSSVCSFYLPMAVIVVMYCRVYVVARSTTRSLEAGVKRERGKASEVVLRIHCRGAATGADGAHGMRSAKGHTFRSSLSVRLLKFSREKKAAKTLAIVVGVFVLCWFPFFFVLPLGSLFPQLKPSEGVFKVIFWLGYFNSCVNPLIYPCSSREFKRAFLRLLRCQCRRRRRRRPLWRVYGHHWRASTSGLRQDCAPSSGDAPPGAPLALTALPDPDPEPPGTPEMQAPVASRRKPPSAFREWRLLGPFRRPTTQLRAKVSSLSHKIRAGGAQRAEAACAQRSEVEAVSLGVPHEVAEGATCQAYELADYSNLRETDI
T2 sequence (P35368 whole entry): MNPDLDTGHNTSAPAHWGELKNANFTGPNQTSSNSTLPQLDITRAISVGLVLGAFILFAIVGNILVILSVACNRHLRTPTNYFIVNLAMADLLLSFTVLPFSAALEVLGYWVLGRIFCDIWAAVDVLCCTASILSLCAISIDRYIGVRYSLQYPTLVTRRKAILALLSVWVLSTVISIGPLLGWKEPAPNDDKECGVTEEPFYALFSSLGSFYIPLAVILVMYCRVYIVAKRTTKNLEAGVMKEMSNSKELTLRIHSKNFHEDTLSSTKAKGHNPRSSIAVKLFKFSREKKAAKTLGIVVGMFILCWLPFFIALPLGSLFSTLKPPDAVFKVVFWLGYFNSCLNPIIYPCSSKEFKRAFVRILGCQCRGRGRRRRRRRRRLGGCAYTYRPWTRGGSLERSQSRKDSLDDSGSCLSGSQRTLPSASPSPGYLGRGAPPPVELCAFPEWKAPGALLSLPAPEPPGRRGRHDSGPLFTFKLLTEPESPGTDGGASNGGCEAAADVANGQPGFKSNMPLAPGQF
Briefly: The compound was evaluated for the antagonistic activity against alpha-1 adrenergic receptor. The test is classed as functional, Oryctolagus cuniculus. Put shortly: as §2

Test [10] concerns Rattus norvegicus. Description: Maximal change in heart rate (HR) measured as pretreatment value at dose of 50 mg/kg in SHR. The test is classed as functional. The gist of the method: as §1

As usually defined, the pA2 is a measure of antagonist potency on a negative log scale. As to `CC(CCc1ccccc1)NCC(O)c1cc(C(N)=O)c2c(ccn2C)c1` (stereo not given), in test [1], the MABP is 166 mmHg. For the same compound, the Change in test [2] was -13%; in test [3], 2.7%; in test [5], 34.6%; in test [6], -15%. In addition, the pA2 in test [4] is on record as under 5; in [9], 6.2. Further, the Kb in test [7] is over 10 µM; in test [8], over 1 µM. Besides, the HR in test [10] is 411 beats min-1.

Values taken from ChEMBL document CHEMBL1123192 (J Med Chem, 1986).
